Results published in ChEMBL document CHEMBL1154604, “Novel hybrids from lamellarin D and combretastatin A 4 as cytotoxic agents” (Eur J Med Chem, 2010).

Experiments:
Format in all cases: functional, cell-based
A549 = experiment: Antiproliferative activity against human A549 cells after 48 hrs by MTT assay; details: A549, 48 h
How it was run: (§1)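 Exponentially growing cells seeded in 96-well plates, left 24 h, then exposed to compounds at given concentrations for 48 h. MTT at 2.5 mg ml^-1 added for 4 h; formazan dissolved in 10% SDS in 0.1 N HCl, absorbance at 570 nm. Viability compared with blank; IC50 (50% inhibition of viability) calculated by Bliss method.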

K562 = experiment: Antiproliferative activity against human K562 cells after 48 hrs by MTT assay; details: K562, 48 h; how it was run: as §1
SMMC-7721 = experiment: Antiproliferative activity against human SMMC7721 cells after 48 hrs by MTT assay; details: SMMC-7721, 48 h; how it was run: as §1
HCT-116 = experiment: Antiproliferative activity against human HCT116 cells after 48 hrs by MTT assay; details: HCT-116, 48 h; how it was run: as §1
SGC-7901 = experiment: Antiproliferative activity against human SGC7901 cells after 48 hrs by MTT assay; details: SGC-7901, 48 h; how it was run: as §1

## COc1cc2c(cc1OC)-c1c(-c3cc(OC)c(OC)c(OC)c3)c(-c3ccc(O)c(O)c3)cn1CC2
A549
  IC50: 99.4 µM
K562
  IC50: 14.1 µM
SMMC-7721
  IC50: 43.9 µM
HCT-116
  IC50: 5.8 µM
SGC-7901
  IC50: > 99.4 µM

## COc1cc2c(cc1OC(C)C)CCn1cc(-c3ccc(Cl)cc3)c(-c3cc(OC)c(OC)c(OC)c3)c1-2
A549
  IC50: > 93.6 µM
K562
  IC50: > 93.6 µM
SMMC-7721
  IC50: > 93.6 µM
HCT-116
  IC50: > 93.6 µM
SGC-7901
  IC50: > 93.6 µM

## COc1ccc(-c2c(-c3ccc(O)cc3)cn3c2-c2cc(OC)c(OC)cc2CC3)cc1
A549
  IC50: > 117 µM
K562
  IC50: 3.1 µM
SMMC-7721
  IC50: > 117 µM
HCT-116
  IC50: 34.5 µM
SGC-7901
  IC50: > 117 µM

## COc1cc2c(cc1OC(C)C)CCn1cc(-c3ccc(Br)cc3)c(-c3cc(OC)c(OC)c(OC)c3)c1-2
A549
  IC50: > 86.4 µM
K562
  IC50: > 86.4 µM
SMMC-7721
  IC50: > 86.4 µM
HCT-116
  IC50: > 86.4 µM
SGC-7901
  IC50: 15.4 µM

## COc1cc2c(cc1OC)-c1c(-c3cc(OC)c(OC)c(OC)c3)c(-c3ccc(O)cc3)cn1CC2
A549
  IC50: 23.3 µM
K562
  IC50: 5.3 µM
SMMC-7721
  IC50: 15 µM
HCT-116
  IC50: 13.8 µM
SGC-7901
  IC50: 22.7 µM

## COc1cc2c(cc1OC)-c1c(-c3cc(OC)c(OC)c(OC)c3)c(-c3ccc(OC)c(OC(C)C)c3)cn1CC2
A549
  IC50: > 89.3 µM
K562
  IC50: > 89.3 µM
SMMC-7721
  IC50: > 89.3 µM
HCT-116
  IC50: > 89.3 µM
SGC-7901
  IC50: > 89.3 µM

## COc1ccc(-c2c(-c3cc(F)ccc3OC)cn3c2-c2cc(OC)c(OC)cc2CC3)cc1
A549
  IC50: > 109 µM
K562
  IC50: > 109 µM
SMMC-7721
  IC50: > 109 µM
HCT-116
  IC50: > 109 µM
SGC-7901
  IC50: > 109 µM

## COc1ccc(-c2c(-c3ccc(O)c(O)c3)cn3c2-c2cc(OC)c(OC)cc2CC3)cc1OC
A549
  IC50: > 106 µM
K562
  IC50: > 106 µM
SMMC-7721
  IC50: > 106 µM
HCT-116
  IC50: > 106 µM
SGC-7901
  IC50: > 106 µM

## COc1cc2c(cc1OC(C)C)CCn1cc(-c3ccc(O)c(O)c3)c(-c3cc(OC)c(OC)c(OC)c3)c1-2
A549
  IC50: > 94.1 µM
K562
  IC50: 4 µM
SMMC-7721
  IC50: > 94.1 µM
HCT-116
  IC50: 1.4 µM
SGC-7901
  IC50: > 94.1 µM

## COc1cc2c(cc1OC)-c1c(-c3cc(OC)c(OC)c(OC)c3)c(-c3ccc(Cl)cc3)cn1CC2
A549
  IC50: > 98.8 µM
K562
  IC50: > 98.8 µM
SMMC-7721
  IC50: > 98.8 µM
HCT-116
  IC50: > 98.8 µM
SGC-7901
  IC50: > 98.8 µM

## COc1cc(-c2c(-c3ccc(O)c(O)c3)cn3c2-c2cc(OC)c(OC(C)C)cc2CC3)ccc1OC(C)C
A549
  IC50: 6.7 µM
K562
  IC50: 2.7 µM
SMMC-7721
  IC50: 10.9 µM
HCT-116
  IC50: 0.7 µM
SGC-7901
  IC50: 11.4 µM

## COc1ccc(-c2c(-c3ccc(OC)c(O)c3)cn3c2-c2cc(OC)c(OC)cc2CC3)cc1
A549
  IC50: > 109 µM
K562
  IC50: > 109 µM
SMMC-7721
  IC50: > 109 µM
HCT-116
  IC50: > 109 µM
SGC-7901
  IC50: > 109 µM

## COc1ccc(-c2cn3c(c2-c2cc(OC)c(OC)c(OC)c2)-c2cc(OC)c(OC)cc2CC3)cc1O
A549
  IC50: > 96.4 µM
K562
  IC50: 22 µM
SMMC-7721
  IC50: > 96.4 µM
HCT-116
  IC50: 3.2 µM
SGC-7901
  IC50: > 96.4 µM

## COc1ccc(-c2cn3c(c2-c2cc(OC)c(OC)c(OC)c2)-c2cc(OC)c(OC(C)C)cc2CC3)cc1O
A549
  IC50: > 91.5 µM
K562
  IC50: 19.6 µM
SMMC-7721
  IC50: > 91.5 µM
HCT-116
  IC50: > 91.5 µM
SGC-7901
  IC50: > 91.5 µM

## COc1cc2c(cc1OC(C)C)CCn1cc(-c3ccc(O)cc3)c(-c3cc(OC)c(OC)c(OC)c3)c1-2
A549
  IC50: > 96.8 µM
K562
  IC50: > 96.8 µM
SMMC-7721
  IC50: 46.7 µM
HCT-116
  IC50: > 96.8 µM
SGC-7901
  IC50: > 96.8 µM

## COc1cc2c(cc1OC)-c1c(-c3cc(OC)c(OC)c(OC)c3)c(-c3ccc(Br)cc3)cn1CC2
A549
  IC50: > 90.8 µM
K562
  IC50: 8.8 µM
SMMC-7721
  IC50: 17.5 µM
HCT-116
  IC50: > 90.8 µM
SGC-7901
  IC50: 1.2 µM

## COc1ccc(-c2c(-c3cc(F)ccc3OC(C)C)cn3c2-c2cc(OC)c(OC)cc2CC3)cc1
A549
  IC50: > 103 µM
K562
  IC50: > 103 µM
SMMC-7721
  IC50: > 103 µM
HCT-116
  IC50: > 103 µM
SGC-7901
  IC50: > 103 µM

## COc1cc(-c2c(-c3cc(OC)c(OC(C)C)cc3OS(C)(=O)=O)cn3c2-c2cc(OC)c(OC(C)C)cc2CC3)ccc1OC(C)C
A549
  IC50: > 73.5 µM
K562
  IC50: 59.8 µM
SMMC-7721
  IC50: > 73.5 µM
HCT-116
  IC50: 21 µM
SGC-7901
  IC50: > 73.5 µM

## COc1ccc(-c2c(-c3cc(OC)c(OC)cc3OS(C)(=O)=O)cn3c2-c2cc(OC)c(OC)cc2CC3)cc1OC
A549
  IC50: > 83.9 µM
K562
  IC50: > 83.9 µM
SMMC-7721
  IC50: > 83.9 µM
HCT-116
  IC50: > 83.9 µM
SGC-7901
  IC50: > 83.9 µM

## COc1cc(OS(C)(=O)=O)c(-c2cn3c(c2-c2ccc(OC(C)C)c(OC)c2)-c2cc(OC)c(OC(C)C)cc2CC3)cc1OC
A549
  IC50: > 76.7 µM
K562
  IC50: > 76.7 µM
SMMC-7721
  IC50: > 76.7 µM
HCT-116
  IC50: > 76.7 µM
SGC-7901
  IC50: > 76.7 µM

## COc1ccc(-c2cn3c(c2-c2cc(OC)c(OC)c(OC)c2)-c2cc(OC)c(OC(C)C)cc2CC3)cc1OC(C)C
A549
  IC50: > 85.1 µM
K562
  IC50: 83.3 µM
SMMC-7721
  IC50: > 85.1 µM
HCT-116
  IC50: > 85.1 µM
SGC-7901
  IC50: > 85.1 µM

## COc1cc(-c2c(-c3cc(F)ccc3OC)cn3c2-c2cc(OC)c(OC(C)C)cc2CC3)ccc1OC(C)C
A549
  IC50: > 91.6 µM
K562
  IC50: > 91.6 µM
SMMC-7721
  IC50: > 91.6 µM
HCT-116
  IC50: > 91.6 µM
SGC-7901
  IC50: > 91.6 µM

## COc1cc2c(cc1OC)-c1c(-c3cc(OC)c(OC)c(OC)c3)c(-c3cc(F)ccc3OC)cn1CC2
A549
  IC50: > 96.2 µM
K562
  IC50: 37.1 µM
SMMC-7721
  IC50: > 96.2 µM
HCT-116
  IC50: > 96.2 µM
SGC-7901
  IC50: > 96.2 µM

## CC(=O)O[C@H]1C(=O)[C@@]2(C)[C@H]([C@H](OC(=O)c3ccccc3)[C@]3(O)C[C@H](OC(=O)[C@H](O)[C@@H](NC(=O)c4ccccc4)c4ccccc4)C(C)=C1C3(C)C)[C@]1(OC(C)=O)CO[C@@H]1C[C@@H]2O [PACLITAXEL]
SGC-7901
  IC50: 3.34 µM
